The test system of experiment [1] is Canis familiaris. Description: Effective dose required to produce an increase in dP/dt50, blood pressure by 1500 mmHg/s was determined in dog by intravenous administration. Format: functional, Canis lupus familiaris. The method in brief:
(§1)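 Conscious mongrel dogs (both sexes, 25–30 kg), chronically instrumented via left thoracotomy, used ≥10 days after surgery. Femoral artery BP, Millar tip LV pressure, femoral vein injection. dP/dt taken at LVP 60 mmHg. Increasing iv doses 10 min apart, readings every 10 min. ED1.5 = dose raising dP/dt by 1500 mmHg/s; max = peak rise from control; usually mean of four.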

Experiment [2] concerns Canis familiaris. The experiment in a line: Maximum increase in dP/dt recorded in mmHg/s at the dose 3.0 mg/kg administered intravenously in dog. Format: functional, Canis lupus familiaris. On the set-up: unit not given here. Conditions: route intravenous. The method in brief:
as §1

Experiment [3] has as its system Rattus norvegicus. The experiment in a line: Effective dose required to produce an increase in dP/dt50, blood pressure by 1500 mmHg/s was determined in rat by intravenous administration. The experiment is classed as functional. The method in brief:
(§2)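 Anesthetized rats, dP/dt50, BP and HR (HR from LVP by pulse counter) recorded continuously. Increasing single bolus doses into jugular vein, 0.5 mL/kg, 10 min apart. Values read 10 min post-injection as steady state, not 1–3 min peak. ED1.5 = dose raising dP/dt50 by 1500 mmHg/s; max = peak rise from control; usually mean of four.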

Experiment [4] concerns Rattus norvegicus. The experiment in a line: Maximum increase in dP/dt recorded in mmHg/s at the dose 3.0 mg/kg administered intravenously in rat. The experiment is classed as functional. Conditions: route intravenous. The method in brief:
as §2

The test system of experiment [5] is Felis catus. The experiment in a line: Effective dose required to produce an increase in dP/dt50, blood pressure by 1500 mmHg/s was determined in cat by intravenous administration. The experiment is classed as functional. The method in brief:
(§3)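 Cats of either sex on pentobarbitone (45 mg/kg ip, then 0.1 mg/kg × min infusion), ventilated, open chest. Dextran 10 mL/kg iv, then desacetylmepitranolol 0.3 mg/kg iv for β-blockade failure. LVP/HR via Millar tip in left ventricle; BP, dP/dt50. Rising iv bolus doses 10 min apart, read at 10 min. ED1.5 = dose raising dP/dt50 by 1500 mmHg/s; usually mean of four.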

Experiment [6] concerns Felis catus. The experiment in a line: Maximum increase in dP/dt recorded in mmHg/s at the dose 3.0 mg/kg administered intravenously in cat. Conditions: route intravenous. Format: functional. The method in brief: as §3
The test system of experiment [7] is Rattus norvegicus. Description: Maximum increase in dP/dt recorded in mmHg/s at the dose 10.0 mg/kg administered intravenously in rat. The experiment is classed as functional. Conditions: route intravenous. The method in brief:
as §2

The subject of experiment [8] is Felis catus. The experiment in a line: Maximum increase in dP/dt recorded in mmHg/s at the dose 10.0 mg/kg administered intravenously in cat. The experiment is classed as functional. Conditions: route intravenous. The method in brief:
as §3

Experiment [9] concerns Felis catus. The experiment in a line: Maximum increase in dP/dt recorded in mmHg/s at the dose 1.0 mg/kg administered intravenously in cat. The experiment is classed as functional. Conditions: route intravenous. The method in brief:
as §3

Experiment [10] has as its system Rattus norvegicus. The experiment in a line: Maximum increase in dP/dt recorded in mmHg/s at the dose 1.0 mg/kg administered intravenously in rat. The experiment is classed as functional. To be noted: route intravenous. The method in brief:
as §2

In experiment [11] the test system is Felis catus. Description: Maximum increase in dP/dt recorded in mmHg/s at the dose 0.1 mg/kg administered intravenously in cat. The experiment is classed as functional. To be noted: route intravenous. The method in brief: as §3
In experiment [12] the test system is Canis familiaris. Description: Maximum increase in dP/dt recorded in mmHg/s at the dose in parentheses administered intravenously in dog. The experiment is classed as functional, Canis lupus familiaris. The method in brief:
as §1

The subject of experiment [13] is Canis familiaris. The experiment in a line: Maximum increase in dP/dt recorded in mmHg/s at the dose 1.0 mg/kg administered intravenously in dog. The experiment is classed as functional, Canis lupus familiaris. Conditions: route intravenous. The method in brief:
as §1

The test system of experiment [14] is Felis catus. Description: Maximum increase in dP/dt recorded in mmHg/s at the dose 0.3 mg/kg administered intravenously in cat. Conditions: route intravenous. Format: functional. The method in brief:
as §3

The subject of experiment [15] is Rattus norvegicus. Description: Maximum increase in dP/dt recorded in mmHg/s at the dose 0.1 mg/kg administered intravenously in rat. To be noted: route intravenous. The experiment is classed as functional. The method in brief:
as §2

With `CCOC(=O)C1(C)C(=O)Nc2cc3[nH]c(-c4ccncc4)nc3cc21` (configuration not stated), the ED1.5 with Canis familiaris [1] came to 0.64 mg/kg; in the experiment on Rattus norvegicus [3], 0.09 mg/kg; in the experiment with Felis catus [5], 0.25 mg/kg. In addition, the results for the Max in the experiment with Canis familiaris [2], in the experiment on Rattus norvegicus [4] and in the experiment on Felis catus [6] were more than 3.6, 4200 mmHg/s and 3700 mmHg/s, respectively.
For the compound `CC1(C)C(=O)Nc2cc3[nH]c(Cc4ccncc4)nc3cc21`, the results for the Max with Rattus norvegicus [7] and in the experiment on Felis catus [8] were 4100 mmHg/s and 3800 mmHg/s, respectively. The results for the ED1.5 with Rattus norvegicus [3] and in the experiment with Felis catus [5] were 1.14 mg/kg and 0.6 mg/kg, respectively.
`CC1(C(=O)NN)C(=O)Nc2cc3[nH]c(-c4ccncc4)nc3cc21` (configuration not stated): the ED1.5 with Rattus norvegicus [3] was more than 10 mg/kg.
The compound `CC1(C)C(=O)Nc2cc3[nH]c(CCc4ccncc4)nc3cc21` displayed an ED1.5 in the experiment with Rattus norvegicus [3] of more than 10 mg/kg.
For the compound `O=C1Nc2cc3[nH]c(-c4ccncc4)nc3cc2C12CCCC2`, the ED1.5 in the experiment on Canis familiaris [1] was 0.77 mg/kg; in the experiment with Rattus norvegicus [3] it was 0.2 mg/kg; with Felis catus [5], 0.08 mg/kg. Besides, the Max in the experiment with Canis familiaris [2] turned out to be 2.2; in the experiment with Felis catus [9], 2800 mmHg/s; with Rattus norvegicus [4], 3300 mmHg/s.
With `CCC1C(=O)Nc2cc3[nH]c(-c4cccnc4)nc3cc21` (configuration not stated), the Max in the experiment with Rattus norvegicus [7] came to 4000 mmHg/s; in the experiment on Felis catus [9], 2300 mmHg/s. In addition, the ED1.5 came out at 0.39 mg/kg in the experiment on Rattus norvegicus [3] and 0.15 mg/kg in the experiment with Felis catus [5].
Turning to `CC1C(=O)Nc2cc3[nH]c(-c4ccncc4)nc3cc21` (configuration not stated), the ED1.5 was found to be 0.58 mg/kg in the experiment with Canis familiaris [1], 0.02 mg/kg in the experiment with Rattus norvegicus [3] and 0.01 mg/kg in the experiment on Felis catus [5]. Also, the Max in the experiment on Canis familiaris [2] came to 1.7; with Rattus norvegicus [10], 4400 mmHg/s; with Felis catus [11], 2500 mmHg/s.
In the case of `CC1(C)C(=O)Nc2cc3[nH]c(-c4cc[n+]([O-])cc4)nc3cc21`, the ED1.5 was 0.44 mg/kg in the experiment with Canis familiaris [1] and 0.03 mg/kg with Rattus norvegicus [3]. Also, the Max with Canis familiaris [12] came to 1800 mmHg/s; in the experiment with Rattus norvegicus [10] it was 4900 mmHg/s.
For the compound `CC1(C)C(=O)Nc2cc3[nH]c(-c4ccccn4)nc3cc21`, the ED1.5 with Canis familiaris [1] turned out to be 1.11 mg/kg; in the experiment on Rattus norvegicus [3], 0.96 mg/kg; in the experiment with Felis catus [5] it was 0.23 mg/kg. Further, the Max came to 1.7 with Canis familiaris [2], 2400 mmHg/s in the experiment on Rattus norvegicus [4] and 2700 mmHg/s in the experiment with Felis catus [6].
`O=C1Nc2cc3[nH]c(-c4ccncc4)nc3cc2C1C1CCCC1` (configuration not stated): the ED1.5 with Rattus norvegicus [3] was more than 10 mg/kg.
For the compound `CCCCc1ccc(-c2nc3cc4c(cc3[nH]2)C(C)(C)C(=O)N4)nc1`, the ED1.5 in the experiment with Rattus norvegicus [3] was more than 3 mg/kg.
`CC1(C)C(=O)Nc2cc3[nH]c(-c4ccnc(O)c4)nc3cc21`: the Max in the experiment on Rattus norvegicus [7] stood at 3400 mmHg/s; in the experiment on Felis catus [9] it was 2400 mmHg/s. In addition, the ED1.5 in the experiment on Rattus norvegicus [3] stood at 0.87 mg/kg; with Felis catus [5] it was 0.21 mg/kg.
Take `Cc1ccc(-c2nc3cc4c(cc3[nH]2)C(C)(C)C(=O)N4)cn1`: the ED1.5 with Rattus norvegicus [3] is more than 3 mg/kg.
`Cc1cc(-c2nc3cc4c(cc3[nH]2)C(C)(C)C(=O)N4)ccn1`: the Max in the experiment on Canis familiaris [13] amounted to 1800 mmHg/s; in the experiment with Rattus norvegicus [10] it was 2500 mmHg/s; in the experiment on Felis catus [11], 2700 mmHg/s. Moreover, the ED1.5 stood at 0.51 mg/kg in the experiment with Canis familiaris [1], 0.29 mg/kg in the experiment on Rattus norvegicus [3] and 0.03 mg/kg in the experiment on Felis catus [5].
Regarding `CC1(C)C(=O)Nc2cc3[nH]c(/C=C/c4cccnc4)nc3cc21`, in the experiment with Rattus norvegicus [7], the Max is 4300 mmHg/s. This compound yielded an ED1.5 in the experiment with Rattus norvegicus [3] of 1.21 mg/kg.
The compound `CCC1(CC)C(=O)Nc2cc3[nH]c(-c4ccncc4)nc3cc21` displayed a Max in the experiment with Rattus norvegicus [7] of 1900 mmHg/s. For the same compound, in the experiment on Rattus norvegicus [3], the ED1.5 is more than 3 mg/kg.
On to `CC1(C)C(=O)Nc2cc3[nH]c(-c4ccnc(Cl)c4)nc3cc21`, for which the ED1.5 in the experiment with Rattus norvegicus [3] and in the experiment on Felis catus [5] was 0.07 mg/kg in each case. In the experiment on Rattus norvegicus [10], this compound registered a Max of 3900 mmHg/s.
On to `COc1nc(C)ccc1-c1nc2cc3c(cc2[nH]1)C(C)(C)C(=O)N3`, for which, in the experiment with Rattus norvegicus [3], the ED1.5 is more than 10 mg/kg.
In the experiment on Rattus norvegicus [3], `CC(C)CC1C(=O)Nc2cc3[nH]c(-c4ccncc4)nc3cc21` (configuration not stated) returned an ED1.5 of more than 3 mg/kg.
With `CCC1C(=O)Nc2cc3[nH]c(-c4ccncc4)nc3cc21` (configuration not stated), the Max came out at 2300 mmHg/s in the experiment with Canis familiaris [13], 2500 mmHg/s in the experiment on Felis catus [14] and 4500 mmHg/s in the experiment with Rattus norvegicus [4]. Moreover, the results for the ED1.5 in the experiment on Canis familiaris [1], in the experiment with Rattus norvegicus [3] and in the experiment with Felis catus [5] were 0.09 mg/kg, 0.06 mg/kg and 0.04 mg/kg, respectively.
For `CC(C)C1C(=O)Nc2cc3[nH]c(-c4ccncc4)nc3cc21` (configuration not stated), the Max in the experiment with Rattus norvegicus [7] amounted to 2200 mmHg/s. In the experiment on Rattus norvegicus [3], this compound gave an ED1.5 of more than 3 mg/kg.
In the case of `CC1(C)C(=O)Nc2cc3[nH]c(-c4cccnc4)nc3cc21`, the ED1.5 came to 0.51 mg/kg in the experiment on Canis familiaris [1], 1 mg/kg in the experiment with Rattus norvegicus [3] and 0.02 mg/kg in the experiment with Felis catus [5]. Moreover, the Max in the experiment with Canis familiaris [2] was determined as 2.5; with Felis catus [14] it was 3500 mmHg/s; with Rattus norvegicus [4], 3500 mmHg/s.
Turning to `CC1C(=O)Nc2cc3[nH]c(-c4cccnc4)nc3cc21` (configuration not stated), the Max with Canis familiaris [13] turned out to be 2400 mmHg/s; with Felis catus [14], 2300 mmHg/s; in the experiment with Rattus norvegicus [4], 4600 mmHg/s. Moreover, the ED1.5 in the experiment with Canis familiaris [1] turned out to be 0.08 mg/kg; in the experiment on Rattus norvegicus [3] it was 0.06 mg/kg; in the experiment with Felis catus [5], 0.03 mg/kg.
Take `CC1(C)C(=O)Nc2cc3[nH]c(-c4ccncc4)nc3cc21` [ADIBENDAN]: the Max amounted to 2000 mmHg/s in the experiment with Canis familiaris [13], 3700 mmHg/s with Rattus norvegicus [15] and 2000 mmHg/s with Felis catus [14]. In addition, the figures for the ED1.5 in the experiment with Canis familiaris [1], in the experiment with Rattus norvegicus [3] and with Felis catus [5] were 0.2 mg/kg, 0.01 mg/kg and 0.01 mg/kg, respectively.
On to `Cc1[nH]c(=O)c(C#N)cc1-c1ccncc1` [MILRINONE], for which the Max with Rattus norvegicus [7] was determined as 3400 mmHg/s; with Canis familiaris [13] it was 2000 mmHg/s; in the experiment with Felis catus [8], 3000 mmHg/s. The ED1.5 is 0.4 mg/kg in the experiment with Canis familiaris [1], 0.14 mg/kg in the experiment with Rattus norvegicus [3] and 0.13 mg/kg in the experiment with Felis catus [5].

These data come from ChEMBL document CHEMBL1123792, “Nonsteroidal cardiotonics. 1. 2-Pyridyl-6,7-dihydro-3H,5H-pyrrolo[2,3-f]benzimidazol-6-ones, a novel class of cardiotonic agents” (1987).
